From PubChem BioAssay
A selection: hits, their analogues and other compounds. The true share with any hit is near 1.8%.
SIAE inh: human SIAE inhibition, primary screen; hit rate 0.69% among 370,000; SIAE FP-Rh probe binding, fluorescence polarization; Q9HAT2; inhibition, % at 9.66 µM;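 active = inhibition above a cutoff: mean of compounds within the control limits plus 3 SD of those, cut at about 17% in these data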;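 also: 0% = plate median of compound wells and 100% = probe without SIAE protein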
HTRA1 inh: HTRA1 (human) protease inhibition; Q92743; recombinant HTRA1, FP-rhodamine activity-based probe, fluorescence polarization; inhibition, % at 5.96 µM; hit rate 0.5% among 340,000; in the data active = inhibition above about 36%;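 also: 0% = enzyme with DMSO and 100% = wells lacking enzyme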
Target sequence (Q92743 whole entry, looked up): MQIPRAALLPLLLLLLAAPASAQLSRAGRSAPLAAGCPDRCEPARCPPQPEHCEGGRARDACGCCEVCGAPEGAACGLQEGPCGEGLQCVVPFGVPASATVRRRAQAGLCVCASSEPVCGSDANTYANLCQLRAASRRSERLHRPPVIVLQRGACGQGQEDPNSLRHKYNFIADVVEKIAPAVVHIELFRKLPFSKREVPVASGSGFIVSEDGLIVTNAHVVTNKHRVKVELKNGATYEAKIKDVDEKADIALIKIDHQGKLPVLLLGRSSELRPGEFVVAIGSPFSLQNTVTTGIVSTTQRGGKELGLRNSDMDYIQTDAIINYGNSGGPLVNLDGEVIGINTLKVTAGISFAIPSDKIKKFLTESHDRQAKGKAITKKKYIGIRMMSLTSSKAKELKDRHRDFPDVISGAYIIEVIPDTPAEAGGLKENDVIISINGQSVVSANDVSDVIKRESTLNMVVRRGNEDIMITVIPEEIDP
Fam108B inh: blocks mouse Fam108B hydrolase in RBBP9 counter-screen; recombinant Fam108B, FP-Rh probe fluorescence polarization; AID 1947; hit rate 0.33% among 300,000; inhibition, % at 9.51 µM;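 active = inhibition above the screen mean inhibition plus 3 SD, computed separately per campaign, cut at about 18% in these data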;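 also: inhibitors lower polarization as less probe binds the enzyme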
PME-1 inh: blocks human protein phosphatase methylesterase 1; Q9Y570; recombinant PME-1, FP-Rh probe fluorescence polarization; inhibition, % at 5.9 µM; hit rate 0.53% among 320,000; AID 2130;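 active = inhibition above the campaign mean of all compounds plus 3 SD, cut at about 26% in these data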;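 also: competitive labeling of PME-1 active site by serine hydrolase directed probe; 0% = PME-1 with DMSO and 100% = wells lacking PME-1 enzyme; inhibitors block probe labeling so polarization falls and inhibition rises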
TCR-CD3 inh: blocks the human TCR-CD3 interaction | TAMRA-labeled TCR probe fluorescence, biochemical | inhibition, % at 9.4 µM | hit rate 0.37% among 360,000 | AID 651800;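 also: recombinant mutant TCR 2C K166C tagged with TAMRA read by polarization; 0% = receptor in buffer alone and 100% = receptor with positive control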
ABHD4 inh: ABHD4 (mouse) inhibition, primary FP screen | purified mABHD4, FP-Rh probe fluorescence polarization | inhibition, % at 8.92 µM | hit rate 0.54% among 370,000 | AID 720543;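 active = inhibition exceeding the mean over every tested compound plus 3 SD, cut at about 30% in these data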;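 also: 0% = plate median of compound wells and 100% = S159A mutant with DMSO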
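Assay system: wild-type mouse ABHD4 protein; compound: single nominal dose of 8.92 µM, 0.89% DMSO final; schedule: 45 min + 60 min at 25 °C; measured by: FP readout, ex 525 nm / em 598 nm; evaluation: % inhibition of FP-Rh probe binding versus controls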
BSA probe FL: counter-screen for TCR-CD3 interaction inhibitors: BSA probe; inhibition, % at 9.4 µM; hit rate 10% among 1,200; shares compounds with TCR-CD3 inh; TAMRA-labeled BSA probe fluorescence counterscreen; in the data active = inhibition above about 23%;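 also: 0% = buffer low control and 100% = reference high control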
TCR-CD3 inh conf: confirmation of human TCR-CD3 interaction inhibitors | shares compounds with TCR-CD3 inh | TAMRA-labeled TCR probe fluorescence binding assay | inhibition, % at 9.4 µM | hit rate 48% among 1,200 | AID 652036
mABHD4 conf: confirmation of mouse ABHD4 inhibitors; shares compounds with ABHD4 inh; purified mABHD4, FP-Rh probe fluorescence polarization; inhibition, % at 8.92 µM; hit rate 55% among 1,800; AID 720658;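 active = mean inhibition across replicates above the hit cutoff set in the primary screen, cut at about 30% in these data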;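 also: 0% = wild-type ABHD4 with DMSO and 100% = catalytically dead S159A mutant with DMSO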
SIAE confirm: confirmation of human SIAE inhibitors; shares compounds with SIAE inh; SIAE FP-Rh activity-based probe, fluorescence polarization; inhibition, % at 9.66 µM; hit rate 13% among 2,300; AID 1117263;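 active = mean inhibition of the replicates above the hit cutoff set in the primary screen, cut at about 17% in these data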;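 also: 0% = SIAE with DMSO and probe and 100% = probe without SIAE; inhibitors lower polarization as more probe stays unbound to SIAE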
* = called active by the depositor. Rule as the data show it, unless noted: active = inhibition above about 19%; inactive = the rest.

What do the screens show for `O=[N+]([O-])c1cc([N+](=O)[O-])c2nonc2c1Nc1ccc(O)cc1`?
SIAE inh: 20.9*; HTRA1 inh: 33.0; Fam108B inh: -0.7; PME-1 inh: 11.9; TCR-CD3 inh: 42.7*; ABHD4 inh: 45.8*; BSA probe FL: -0.3; TCR-CD3 inh conf: 5.3; mABHD4 conf: 10.1; SIAE confirm: 1.6

What do the screens show for `O=C(N/N=C/c1cc(Br)ccc1O)c1cccc(N2CCCC2=O)c1`?
SIAE inh: -6.8; HTRA1 inh: 16.5; Fam108B inh: 0.4; PME-1 inh: -6.0; TCR-CD3 inh: 29.5*; ABHD4 inh: 5.0; BSA probe FL: -5.6; TCR-CD3 inh conf: 25.9*

How did CCOC(=O)C1=Nc2cccc3c(O)ccc1c23 do in these assays?
SIAE inh: 29.5*; TCR-CD3 inh: 84.6*; ABHD4 inh: 28.6; BSA probe FL: 141.0*; TCR-CD3 inh conf: 109.7*; SIAE confirm: 18.3*

Results for Cc1cc2ccccc2n1CCNC(=O)C1CCCC1 ?
SIAE inh: 7.6; HTRA1 inh: 25.1; Fam108B inh: -0.2; PME-1 inh: -4.5; TCR-CD3 inh: -2.3; ABHD4 inh: -2.1

Results for C/C(=N\NC(=O)c1cc(O)ccc1O)c1cccc(NC(=O)c2cccc(Cl)c2)c1 ?
SIAE inh: 33.1*; HTRA1 inh: 2.0; Fam108B inh: 10.5; PME-1 inh: 12.9; TCR-CD3 inh: 43.2*; ABHD4 inh: 53.7*; BSA probe FL: -12.8; TCR-CD3 inh conf: 14.8; mABHD4 conf: 36.2*; SIAE confirm: 20.2*

What do the screens show for `CCCOc1ccc(/C=N/NC(=S)Nc2ccccc2[N+](=O)[O-])c(O)c1`?
SIAE inh: 13.1; Fam108B inh: 1.8; PME-1 inh: 30.4*; TCR-CD3 inh: 27.3*; ABHD4 inh: 39.2*; BSA probe FL: -12.1; TCR-CD3 inh conf: 8.0; mABHD4 conf: 36.2*

How did Cc1cc2c(cc1S(=O)(=O)N1CCN(c3cccc(C)c3C)CC1)OCCN2C do in these assays?
SIAE inh: 86.7*; HTRA1 inh: -9.3; Fam108B inh: 2.8; PME-1 inh: 6.6; TCR-CD3 inh: 127.4*; ABHD4 inh: 128.9*; BSA probe FL: -1.4; TCR-CD3 inh conf: 2.0; mABHD4 conf: 77.6*; SIAE confirm: 57.8*

How did COc1ccc(/C(C)=N/NC(=S)NCCc2ccccc2)c(O)c1 do in these assays?
SIAE inh: 24.7*; HTRA1 inh: 20.8; Fam108B inh: 2.6; PME-1 inh: 25.3; TCR-CD3 inh: 22.3*; ABHD4 inh: 7.9; BSA probe FL: -6.0; TCR-CD3 inh conf: 7.2; SIAE confirm: 23.5*

Results for Oc1c(N=Nc2nn[nH]n2)ccc2ccccc12 ?
SIAE inh: 24.7*; TCR-CD3 inh: 37.2*; ABHD4 inh: 26.5; BSA probe FL: 146.2*; TCR-CD3 inh conf: 104.2*; SIAE confirm: 44.0*

Results for C/C(=N\NC(=O)c1ccccc1O)c1cccc(NC(=O)c2ccccc2)c1 ?
SIAE inh: 5.7; HTRA1 inh: 19.6; Fam108B inh: -5.9; PME-1 inh: -7.0; TCR-CD3 inh: 7.2; ABHD4 inh: 3.8

Results for COc1cc([N+](=O)[O-])cc(/C=N/NC(=O)c2ccc(NC(=O)c3ccc(C)cc3)cc2)c1O ?
SIAE inh: 18.1*; HTRA1 inh: 7.7; TCR-CD3 inh: 27.4*; ABHD4 inh: -6.2; BSA probe FL: -5.4; TCR-CD3 inh conf: 45.2*; SIAE confirm: 11.5

How did Clc1ccccc1N=Nc1ccccn1 do in these assays?
SIAE inh: 20.3*; HTRA1 inh: 26.8; TCR-CD3 inh: 27.6*; ABHD4 inh: 41.0*; BSA probe FL: 8.1; TCR-CD3 inh conf: 12.9; mABHD4 conf: 5.2; SIAE confirm: 3.8

How did O=C(O)C1CCCC2CN3CCc4c([nH]c5ccccc45)C3C(O)C21 (configuration not stated) do in these assays?
SIAE inh: 19.3*; HTRA1 inh: 12.2; Fam108B inh: 14.2; PME-1 inh: 11.5; TCR-CD3 inh: 26.7*; ABHD4 inh: 21.8; BSA probe FL: 2.9; TCR-CD3 inh conf: 3.0; SIAE confirm: -3.3

Results for CCOc1ccc(NC(=O)NNC(=O)COc2ccc3ccccc3c2)cc1 ?
SIAE inh: -1.7; HTRA1 inh: 1.2; Fam108B inh: -7.4; PME-1 inh: -6.3; TCR-CD3 inh: -5.4; ABHD4 inh: 2.5

Results for COc1ccc(N/C=C2\CCc3ccccc3C2=O)cc1 ?
SIAE inh: 10.9; HTRA1 inh: 6.8; Fam108B inh: 3.0; PME-1 inh: 21.2; TCR-CD3 inh: 1.9; ABHD4 inh: 19.8

Results for Cc1ccccc1Nc1nc(NCc2ccco2)c2ccccc2n1 ?
SIAE inh: -0.9; HTRA1 inh: -32.1; Fam108B inh: 3.2; PME-1 inh: 5.4; TCR-CD3 inh: -0.4; ABHD4 inh: 20.2

What do the screens show for `O=S(=O)(Nc1nc2ccccc2nc1NCc1ccco1)c1ccc(Cl)cc1`?
SIAE inh: -6.5; HTRA1 inh: 7.6; Fam108B inh: 2.6; PME-1 inh: 8.5; TCR-CD3 inh: 1.2; ABHD4 inh: -2.9

How did O=C(c1ccccc1)N1CC[C@H]2[C@H](CCCN2Cc2ccccc2)C1 do in these assays?
SIAE inh: 1.4; ABHD4 inh: 3.0

What do the screens show for `N#CC(C#N)=Cc1cc2ccccc2nc1N1CCOCC1`?
SIAE inh: 0.5; HTRA1 inh: 4.9; Fam108B inh: -2.1; PME-1 inh: -3.5; TCR-CD3 inh: -5.3; ABHD4 inh: -0.5

Results for CN1CCN(c2ccc3c(c2)Oc2ccccc2CN(Cc2cn(Cc4cccc(C(F)(F)F)c4)nn2)S3(=O)=O)CC1 ?
SIAE inh: 11.1; ABHD4 inh: -1.0

Results for Nc1c(C(=O)NCC2CCCO2)sc2nc3c(c(-c4ccco4)c12)CC/C3=C\c1ccco1 (configuration not stated) ?
SIAE inh: 22.8*; HTRA1 inh: 39.8*; TCR-CD3 inh: 38.9*; ABHD4 inh: 31.6*; BSA probe FL: -4.2; TCR-CD3 inh conf: 24.1*; mABHD4 conf: 29.2; SIAE confirm: 15.9

How did CN(C)/C=C1\C=C2C(=O)c3ccccc3N2C1=O do in these assays?
SIAE inh: 20.9*; HTRA1 inh: 29.7; Fam108B inh: 15.0; PME-1 inh: 14.0; TCR-CD3 inh: 39.1*; ABHD4 inh: 7.7; BSA probe FL: 113.1*; TCR-CD3 inh conf: 74.3*; SIAE confirm: 37.7*

What do the screens show for `COc1ccc(CNS(=O)(=O)/C=C/c2ccccc2CNC(=O)OC(C)(C)C)cc1`?
SIAE inh: 6.0; ABHD4 inh: -3.0
